Most compounds without a hit are left out; they make up all but 2.7% or so of the library.
BB579 growth dn – yeast BB579 growth reduction in restrictive medium; S. cerevisiae BB579 growth, OD615, 48 h; inhibition, % at 10 µM; 140,000 tested, 0.51% active; AID 804;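 active means inhibition above a set limit, 3 SD over the mean compound inhibition, cut at about 44% in these data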
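System: Saccharomyces cerevisiae DeaD strain BB579, replicative lifespan model yeast. Buffer or medium: restrictive glucose-based CSMM-D medium. Doses: one dose, 10 µM compound with 0.25% DMSO. Timing: 4 h preincubation and 48 h exposure at 30 °C. Detection: turbidity as optical density at 615 nm. Benchmarks: amphotericin B 10 µg/mL, positive.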
RAM network inh – yeast RAM network inhibition; S. cerevisiae dse1pr::URA3 reporter, 5-FOA growth OD615, 2 d; analog-sensitive cbk1-as2 kinase mutant strain; inhibition, % at 50 µM; 190,000 tested, 1.8% active;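 active means inhibition above a set limit, 3 SD over mean compound inhibition, cut at about 8.4% in these data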;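 further: 0% = DMSO-only wells with no growth and 100% = 10 µM 1-NA-PP1 full growth; inhibition rescues growth on 5-FOA so higher OD means more RAM inhibition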
sdo1 growth – sdo1-depleted yeast growth rescue | S. cerevisiae sdo1-depleted JHY4D growth rescue, OD600 30 h; stronger effect = higher value; pdr5 snq2 efflux-pump mutant strain | z-score at 10 µM | 140,000 tested, 0.21% active;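 active means z-score above 3 at both the 24 hr and the 30 hr optical density reads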;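 further: z-score against mean and SD of all compound wells on the same plate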
Yeast lifespan up – extends the lifespan of yeast | inhibition of the nicotinamide effect, % at 10 µM | 130,000 tested, 0.68% active | S. cerevisiae growth with nicotinamide, OD615; deaD strain in restrictive glucose medium | AID 775;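 active means inhibition above a set limit, placed 3 SD over the median of all compounds, cut at about 26% in these data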;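 further: 0% = nicotinamide-treated wells and 100% = cells grown without nicotinamide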
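assay system = DeaD-strain S. cerevisiae | buffer or medium = restrictive glucose medium | reagent = 1.5 mM nicotinamide | compound = 10 µM single point, 0.25% DMSO | incubation = 48 h compound exposure at 30 °C, humidified | signal = OD615 measurement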
RAM 5-FOA – restores 5-FOA growth of efflux-deficient yeast. shares compounds with RAM network inh. S. cerevisiae efflux-deficient reporter strain, 5-FOA growth OD615, 2 days. max inhibition, %. 1,200 tested, under 10 active; call rule not given here;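 further: plate controls were vehicle for no effect and reference inhibitor for full effect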
* = called active by the depositor.

What do the screens show for `C=CCNC(=O)/C(=C\c1ccc([N+](=O)[O-])cc1)NC(C)=O`?
BB579 growth dn: -1; RAM network inh: 3; sdo1 growth: 1.3; Yeast lifespan up: -8

Results for Cn1nnnc1SCc1nnc(-c2ccccc2Br)o1 ?
BB579 growth dn: -42; RAM network inh: 2; sdo1 growth: 0.4; Yeast lifespan up: -8

How did COc1ccc(-c2nc3ccccc3c(=O)n2CCOc2c(C)cccc2C)cc1 do in these assays?
BB579 growth dn: -53; RAM network inh: 17*; sdo1 growth: -0.53; Yeast lifespan up: 13; RAM 5-FOA: 6

How did O=C(Nc1ccc2c(c1)OCO2)C1CCN(S(=O)(=O)c2ccc3c(c2)OCCO3)CC1 do in these assays?
BB579 growth dn: -29; RAM network inh: 5; sdo1 growth: -0.27; Yeast lifespan up: -10

What do the screens show for `CCOc1ccc(S(=O)(=O)N(C)c2ccc(OCC(=O)OCc3c(C)noc3C)cc2)cc1`?
BB579 growth dn: -65; RAM network inh: 12*; sdo1 growth: -0.49; Yeast lifespan up: -6; RAM 5-FOA: 2

What do the screens show for `O=C(OCC#CCSc1nnc(-c2ccc(Br)cc2)o1)c1cccs1`?
BB579 growth dn: -24; RAM network inh: 16*; sdo1 growth: -1.6; Yeast lifespan up: 8; RAM 5-FOA: 14

How did CCOC(=O)c1c(-c2ccccc2)csc1NC(=O)CSc1ccccc1 do in these assays?
BB579 growth dn: -37; RAM network inh: 13*; sdo1 growth: 0.51; Yeast lifespan up: 3; RAM 5-FOA: 4

What do the screens show for `Cc1cc(C)c(OCCNC(=O)c2ccccc2Sc2ccccc2C#N)c(C)c1`?
BB579 growth dn: -35; RAM network inh: 20*; sdo1 growth: -0.51; Yeast lifespan up: 2; RAM 5-FOA: 5

How did CC(=O)c1cccc(NS(=O)(=O)c2ccc(N/C=C\C(=O)c3ccc(F)cc3)cc2)c1 do in these assays?
BB579 growth dn: -34; RAM network inh: 3; sdo1 growth: -1.1; Yeast lifespan up: -11

What do the screens show for `Brc1ccccc1-c1nnc2sc(Cc3ccccc3)nn12`?
BB579 growth dn: -52; RAM network inh: 33*; sdo1 growth: -1.7; Yeast lifespan up: -8; RAM 5-FOA: 4

What do the screens show for `COc1ccc(CCNC(=O)COc2ccc(S(=O)(=O)NC3CCCCC3)cc2Cl)cc1OC`?
BB579 growth dn: -10; RAM network inh: 3; sdo1 growth: 0.83; Yeast lifespan up: 2

What do the screens show for `O=C1c2ccccc2C(=O)N1CCCC(=O)N1CCCc2ccccc21`?
BB579 growth dn: -22; RAM network inh: 0; sdo1 growth: -0.39; Yeast lifespan up: -17

What do the screens show for `O=C(O)COc1ccc(/C=N/n2c(COc3ccccc3)nc3ccccc3c2=O)cc1`?
BB579 growth dn: 5; RAM network inh: 13*; sdo1 growth: 1.1; Yeast lifespan up: 1; RAM 5-FOA: 3

What do the screens show for `CCOC(=O)c1c(NC(=O)CSc2nncs2)sc(C)c1-c1ccccc1`?
BB579 growth dn: -51; RAM network inh: 13*; sdo1 growth: -0.58; Yeast lifespan up: 2; RAM 5-FOA: 4

How did CCN1CCN(CC(O)COc2ccc(Cl)cc2)CC1 (stereo not drawn) do in these assays?
BB579 growth dn: -72; RAM network inh: 1; sdo1 growth: -0.21; Yeast lifespan up: -14

Results for COc1ccc(C(=O)/C=C/c2ccc(OC)c(COc3ccccc3F)c2)cc1 ?
BB579 growth dn: -38; RAM network inh: 19*; sdo1 growth: -0.22; Yeast lifespan up: -2; RAM 5-FOA: 5

Results for COc1ccnc(N=CNOCc2cccc(Cl)c2Cl)c1C#N ?
BB579 growth dn: -29; RAM network inh: 6; sdo1 growth: 0.2; Yeast lifespan up: -3

Results for O=C(NCC1CCCO1)C(c1ccc(N2CCOCC2)cc1)N(C(=O)Cn1nnc2ccccc21)c1ccccc1F (stereo not drawn) ?
RAM network inh: 0

How did O=C(c1ccc([N+](=O)[O-])cc1)n1nc(-c2ccccc2)nc1NCc1ccccc1 do in these assays?
BB579 growth dn: 2; RAM network inh: 7; sdo1 growth: -0.83; Yeast lifespan up: -22

How did CCN(CC)C(=O)CSc1nc2sc3c(c2c(=O)n1-c1ccc(C)cc1)CC(C)(C)SC3 do in these assays?
BB579 growth dn: -44; RAM network inh: 3; sdo1 growth: -0.25; Yeast lifespan up: -9

Results for O=C(/C=C/c1ccc(Br)cc1)N1CCN(c2cccc(C(F)(F)F)c2)CC1 ?
BB579 growth dn: -36; RAM network inh: 12*; sdo1 growth: -1.2; Yeast lifespan up: 7; RAM 5-FOA: 3

How did CCCCCCCCNC(=O)/C(C#N)=C/c1ccc(SC)cc1 do in these assays?
BB579 growth dn: -57; RAM network inh: 12*; sdo1 growth: -0.17; Yeast lifespan up: 7; RAM 5-FOA: 3

How did CSc1nc(-c2ccco2)nn1C(=O)c1cccs1 do in these assays?
BB579 growth dn: 8; RAM network inh: 4; sdo1 growth: 0.88; Yeast lifespan up: -8

What do the screens show for `COc1ccc2c(c1OC)C(=O)OC2Nc1ncccc1C` (stereo not drawn)?
BB579 growth dn: -11; RAM network inh: 0; sdo1 growth: 0.22; Yeast lifespan up: 7

How did Cc1oc(-c2cc(Cl)cc(Cl)c2)cc1C(=O)NCCc1ccccc1 do in these assays?
BB579 growth dn: -41; RAM network inh: 13*; sdo1 growth: -0.73; Yeast lifespan up: 0; RAM 5-FOA: 3

What do the screens show for `COc1cc(-c2nc(-c3cccc(C(F)(F)F)c3)no2)cc(OC)c1OC`?
BB579 growth dn: -48; RAM network inh: 12*; sdo1 growth: -0.57; Yeast lifespan up: -1; RAM 5-FOA: 1

What do the screens show for `O=C(CSc1nnc(COc2ccccc2)o1)N1CCN(c2ccccc2)CC1`?
BB579 growth dn: -64; RAM network inh: 3; sdo1 growth: -0.18

How did CC(C)(C)C(=O)N1CCN(c2ccc(Cl)cc2[N+](=O)[O-])CC1 do in these assays?
BB579 growth dn: -16; RAM network inh: -1; sdo1 growth: 1.1; Yeast lifespan up: 7

How did CCC(=O)Nc1ccccc1C(=O)OCc1ccc(C(=O)c2ccccc2)cc1 do in these assays?
BB579 growth dn: -50; RAM network inh: 12*; sdo1 growth: -0.08; Yeast lifespan up: -9; RAM 5-FOA: 3

How did CCc1cc2c(=O)[nH]c(N3CCCC3)nc2s1 do in these assays?
BB579 growth dn: -31; RAM network inh: 1; sdo1 growth: 0.81; Yeast lifespan up: 1

Results for Cn1c(=O)c2c(ncn2CC(=O)OCC(=O)NC(c2ccccc2)c2ccccc2)n(C)c1=O ?
BB579 growth dn: -38; RAM network inh: 14*; sdo1 growth: 1.3; Yeast lifespan up: -4; RAM 5-FOA: 1

How did COc1ccc(Br)cc1C(=O)Nc1ccccc1-c1ccccc1 do in these assays?
BB579 growth dn: -13; RAM network inh: 12*; sdo1 growth: -0.96; Yeast lifespan up: -16; RAM 5-FOA: 3

Results for Cc1nn(-c2ccccc2)c(Cl)c1/C=C1\C(=O)N(C)C(=S)N1C ?
RAM network inh: 2
